Data from ChEMBL document CHEMBL1165904, “Design, synthesis and 3D-QSAR of beta-carboline derivatives as potent antitumor agents” (Eur J Med Chem, 2010).

Legend:
Assay type in all cases: functional, cell-based
HepG2 = test: Cytotoxicity against human HepG2 cells by MTT assay
Outline: (§1)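 Tumour cells cultured in RPMI-1640 with 10% (v/v) fetal calf serum plus penicillin and streptomycin, at 37 °C, humidified 5% CO2. Compounds from DMSO stocks; final DMSO in medium 2% (v/v) or lower. Assay in 96-well microtitre cultures with MTT staining. IC50 taken as concentration causing 50% growth inhibition relative to untreated cells.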

HeLa = test: Cytotoxicity against human HeLa cells by MTT assay; outline: as §1
Bel-7402 = test: Cytotoxicity against human Bel7402 cells by MTT assay; outline: as §1
MCF7 = test: Cytotoxicity against human MCF7 cells by MTT assay; outline: as §1
BGC-823 = test: Cytotoxicity against human BGC823 cells by MTT assay; outline: as §1

Structure (SMILES)	IC50 (HepG2; read-out: IC50) [µM]	IC50 (HeLa) [µM]	IC50 (Bel-7402) [µM]	IC50 (MCF7) [µM]	IC50 (BGC-823) [µM]	IC50 (HepG2; read-out: pIC50 (converted)) [µM]
CCCCn1c2ccccc2c2cc(C(=O)OCC)nc(-c3cc(OC)c(OC)c(OC)c3)c21	> 200	> 200	> 200	> 200		
Cc1c2[nH]c3ccccc3c2cc[n+]1CCCc1ccccc1	33	49.8	20.5	23.8	3.5	33.1
CCCCn1c2cc(OCC)ccc2c2ccnc(C)c21	43.3	32.1	36.1	12	37.2	43.7
O=C(NCCO)c1cc2c3ccccc3n(Cc3ccccc3)c2cn1	> 200	> 200	> 200	> 200	> 200	
Cc1c2c(cc[n+]1Cc1ccccc1)c1ccc(OCc3ccccc3)cc1n2CC(C)C	1.9	12.4	5	3.9	5.2	1.91
O=C(NCCO)c1cc2c3ccccc3n(CCCc3ccccc3)c2cn1	> 200	> 200	> 200	> 200	> 200	
CCCCCCCCOc1ccc2c3cc[n+](Cc4ccccc4)c(C)c3n(CCCc3ccccc3)c2c1	3.9	2.2	2	5.3	3.9	3.89
CCn1c2cc(OCc3c(F)c(F)c(F)c(F)c3F)ccc2c2cc[n+](Cc3ccccc3)c(C)c21	1.6	0.93	4	5.7	4.6	1.58
CCOC(=O)c1cc2c([nH]c3ccccc32)c(C)[n+]1Cc1ccccc1	53	101	56.2	44.9	55.3	52.5
CCCC[n+]1ccc2c(c1)[nH]c1ccccc12	94	130	302	338	326	93.3
CCOc1ccc2c3cc[n+](Cc4ccccc4)c(C)c3n(CC)c2c1	14.3	2.2	12.6	8.1	9.2	14.5
CCCCCCCCCCOc1ccc2c3ccnc(C)c3n(CCCC)c2c1	127	106	18.8	62.7	28.4	126
CCCCn1c2ccccc2c2cc(C(=O)NCCO)nc(C)c21	140	80.4	90.6	97.3	45	141
c1ccc(C[n+]2ccc3c(c2)[nH]c2ccccc23)cc1	77.3	85.4	65.1	91.3	91.8	77.6
CCn1c2cc(O)ccc2c2ccnc(C)c21	134	70.3	165	106	160	135
CCCCn1c2ccccc2c2cc(C(=O)NCCN)nc(C)c21	21.9	13.3	56	7.5	17.3	21.9
CCCCn1c2ccccc2c2cc(C(=O)NCCO)nc(-c3cc(OC)c(OC)c(OC)c3)c21		> 200	> 200	105		
Cc1nc(C(=O)NCCN)cc2c3ccccc3n(Cc3ccccc3)c12	34.8	11	53.6	4.7	20.3	34.7
CCOc1ccc2c3ccnc(C)c3n(CC)c2c1	68.9	30.7	27.4	14.4	57.1	69.2
Cc1nccc2c3ccc(OC(C)C)cc3n(CCCc3ccccc3)c12	14.6	48.6	36.2	45.3	16.3	14.5
CCn1c2cc(OCc3c(F)c(F)c(F)c(F)c3F)ccc2c2ccnc(C)c21	236	258	241	103	238	234
CCCCn1c2ccccc2c2cc(C(=O)O)nc(-c3cc(OC)c(OC)c(OC)c3)c21	208	166	187	115	36.2	209
CCCCn1c2cc(OC(C)C)ccc2c2ccnc(C)c21	30.2	21.2	26.8	19.5	19.1	30.2
CCCCn1c2cc(O)ccc2c2ccnc(C)c21	81.5	89.8	69.5	46.9	90.2	81.3

Structure (SMILES)	IC50 (HepG2; read-out: IC50) [µM]	IC50 (HeLa) [µM]	IC50 (Bel-7402) [µM]	IC50 (MCF7) [µM]	IC50 (BGC-823) [µM]	IC50 (HepG2; read-out: pIC50 (converted)) [µM]
COc1ccc2c(c1)[nH]c1c(C)[n+](Cc3ccccc3)ccc12	54.6	77.6	64.2	76.2	67.4	55
CCCCOc1ccc2c3ccnc(C)c3n(CCCC)c2c1	15.5	17.4	69.9	17.3	15.8	15.5
CCCCCCCCOc1ccc2c3ccnc(C)c3n(CCCc3ccccc3)c2c1	105	69.6	21.8	45.9	17.4	105
NCCNC(=O)c1cc2c3ccccc3n(Cc3ccccc3)c2cn1	104	42.8	51.7	51.6	11.9	105
Cc1c2[nH]c3ccccc3c2cc[n+]1Cc1ccccc1	69.5	69.2	74	89.2	77.4	69.2
CCCCn1c2ccccc2c2cc(C(=O)NCCN)ncc21	82.9	26.9	115	18.5	53.2	83.2
Cc1nccc2c3ccc(O)cc3n(CCCc3ccccc3)c12	28.3	45.3	35.1	34.5	29.9	28.2
c1ccc(CCC[n+]2ccc3c(c2)[nH]c2ccccc23)cc1	44.6	44.3	24.6	5.7	7.1	44.7
OCc1cc2c3ccccc3n(Cc3ccc(F)cc3)c2cn1	> 200	> 200	> 200	> 200	> 200	
CCCCn1c2ccccc2c2cc(C=O)nc(C)c21	143	169	123	154	> 200	145
NCCCCCCNC(=O)c1cc2c3ccccc3n(Cc3ccccc3)c2cn1	58.7	24.2	56.8	54.1	34.8	58.9
Cc1nccc2c3ccc(O)cc3n(CC(C)C)c12	116	68.3	114	96.9	140	115
Cc1nccc2c3ccc(OCc4ccccc4)cc3n(CC(C)C)c12	22.2	50.5	26.8	54.1	36	22.4
O=C(NCCO)c1cc2c3ccccc3n(Cc3ccc(F)cc3)c2cn1	> 200	> 200	> 200	> 200	> 200	
CCCCn1c2ccccc2c2cc(C(=O)NCCCCCCN)ncc21	95.8	53	58.5	42.8	110	95.5
CCCCOc1ccc2c3ccnc(C)c3n(CC(C)C)c2c1	12.1	20.8	42.5	7.2	12.1	12
CCOC(=O)c1cc2c([nH]c3ccccc32)c(-c2cc(OC)c(OC)c(OC)c2)n1	167	> 200	> 200	123	> 200	166
O=Cc1cc2c3ccccc3n(Cc3ccc(F)cc3)c2cn1	> 200	> 200	> 200	> 200	> 200	
CCOC(=O)c1cc2c3ccccc3n(Cc3ccc(F)cc3)c2cn1	> 200	> 200	> 200	> 200	> 200	
CCCCOc1ccc2c3cc[n+](Cc4ccccc4)c(C)c3n(CC(C)C)c2c1	1.8	2.6	5.3	5.3	6.8	1.82
CCCCn1c2ccccc2c2cc(CO)nc(C)c21	128	100	122	107	127	129
Cc1nccc2c3ccc(OCc4ccccc4)cc3n(CCCc3ccccc3)c12	15.7	72.6	29.4	63.3	19.5	15.8
Cc1nccc2c3ccc(OCc4c(F)c(F)c(F)c(F)c4F)cc3n(CCCc3ccccc3)c12	147	73.5	18.6	38.7	7.88	148
